Assay results published in ChEMBL document CHEMBL1125673, “Synthesis and antiretrovirus properties of 5'-isocyano-5'-deoxythymidine, 5'-isocyano-2',5'-dideoxyuridine, 3'-azido-5'-isocyano-3',5'-dideoxythymidine, and 3'-azido-5'-isocyano-2',3',5'-trideoxyuridine” (J Med Chem, 1991).
pEC50: −log10 of the molar value. Converted amounts (≈) assume the structure as drawn.

Tests used:
[1] = system: Human immunodeficiency virus 1; assay: Concentration of compound required to inhibit HIV-1 replication in MT-4 cells by 50%; assay type: functional, organism-based; conditions: Human immunodeficiency virus 1, MT4
Summary of the method: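 HIV-1 strain HTLV-III_B infection of human MT-4 lymphocytes; EC50 is the compound concentration that inhibits virus-induced cytopathogenicity by 50%.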

MT4 = assay: Concentration of compound required to reduce MT-4 cells viability by 50%.; assay type: functional; conditions: Homo sapiens
Summary of the method: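 Uninfected human MT-4 lymphocyte cultures exposed to compound; CC50 is the concentration that lowers cell viability by 50%.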

C3H/3T3 = assay: Concentration of compound required to inhibit […] MSV-induced transformation of C3H/3T3 cells by 50%.; assay type: functional, cell-based; conditions: Mus musculus
Summary of the method: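 Moloney murine sarcoma virus (MSV) infection of murine embryo fibroblast C3H/3T3 cells; EC50 is the compound concentration that inhibits MSV-induced cell transformation by 50%.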

[2] = Minimal inhibitory concentration was measured as compound concentration that causes a microscopically visible alteration of C3H cell morphology.; assay type: functional; conditions: Mus musculus
Summary of the method: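 C3H murine embryo fibroblasts exposed to compound and examined by microscope; the minimal inhibitory concentration is the lowest level giving a visible change in cell morphology.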

| SMILES | pEC50 [1] | CC50 (MT4) | pEC50 (C3H/3T3) | MIC [2] |
| --- | --- | --- | --- | --- |
| [C-]#[N+]C[C@H]1OC(n2cc(C)c(=O)[nH]c2=O)C[C@H]1N=[N+]=[N-] (stereo partly specified) | < 4.40 | 122 µM |  |  |
| [C-]#[N+]C[C@H]1OC(n2ccc(=O)[nH]c2=O)C[C@H]1N=[N+]=[N-] (stereo partly specified) | < 4.40 | 104 µM |  |  |
| [C-]#[N+]C[C@H]1OC(n2ccc(=O)[nH]c2=O)C[C@H]1O (stereo partly specified) | < 3.70 | 125 µM | < 5.49 | 3.2 µM (≈ 0.759 µg/mL) |
| [C-]#[N+]C[C@H]1OC(n2cc(C)c(=O)[nH]c2=O)C[C@H]1O (stereo partly specified) | < 3.70 | 144 µM | < 5.49 | 3.2 µM (≈ 0.804 µg/mL) |
| Cc1cn([C@H]2C[C@H](N=[N+]=[N-])[C@@H](CO)O2)c(=O)[nH]c1=O [ZIDOVUDINE] | 8.40 | 20 µM | 7.70 | > 400 µM |
